Laboratory results from ChEMBL document CHEMBL4689842, “EUbOPEN Chemogenomics Library wave 1” (2021).

Tested on: U2OS
Assay: Multiplex assay against U2OS
Format: toxicity, cell-based
Details: human
Outline: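 On a CQ1 microscope at 37°C and 5% CO2, live cells were imaged after compound addition. They had been stained at seeding with Hoechst33342, BioTracker Green Microtubule Cytoskeleton Dye, MitoTracker Red and Annexin V Alexa Fluor 680. CellPathfinder machine-learning gating assigned cells to Hoechst high-intensity objects or normal cells, normal cells to healthy, pyknosed or fragmented nuclei, and pyknosed cells to mitotic or apoptotic. Tubulin, mitochondrial-mass and membrane-permeability phenotypes are per cents of healthy-nucleus cells.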

[1] = 12 h, 1 µM, compound concentration 1 uM, replicate 1
[2] = 12 h, 1 µM, compound concentration 1 uM, replicate 2
[3] = 12 h, 10 µM, compound concentration 10 uM, replicate 1
[4] = 12 h, 10 µM, compound concentration 10 uM, replicate 2
[5] = 24 h, 1 µM, compound concentration 1 uM, replicate 1
[6] = 24 h, 1 µM, compound concentration 1 uM, replicate 2
[7] = 24 h, 10 µM, compound concentration 10 uM, replicate 1
[8] = 24 h, 10 µM, compound concentration 10 uM, replicate 2

COc1cccc2cc(-c3nc([C@H]4CC[C@H](C(=O)O)CC4)n4ncnc(N)c34)[nH]c12 [OSI-027]
Population Apoptotic (%) [1]: 55%
Population Fragmented Nuclei (%) [1]: 14%
Population Healthy Nuclei (%) [1]: 81%
Population Hoechst High Intensity Objects (%) [1]: 1%
Population Membrane Permeable-Phenotype (%) [1]: 10%
Population Mitochondria Different-Phenotype (%) [1]: 6%
Population Mitotic Cells (%) [1]: 44%
Population Normal (%) [1]: 98%
Population Pyknosed Nuclei (%) [1]: 3%
Population Tubulin-Different-Phenotype (%) [1]: 21%
Total Cell Count [1]: 227
Population Apoptotic (%) [2]: 33%
Population Fragmented Nuclei (%) [2]: 18%
Population Healthy Nuclei (%) [2]: 79%
Population Hoechst High Intensity Objects (%) [2]: 7%
Population Membrane Permeable-Phenotype (%) [2]: 8%
Population Mitochondria Different-Phenotype (%) [2]: 3%
Population Mitotic Cells (%) [2]: 66%
Population Normal (%) [2]: 92%
Population Pyknosed Nuclei (%) [2]: 1%
Population Tubulin-Different-Phenotype (%) [2]: 31%
Total Cell Count [2]: 117
Population Apoptotic (%) [3]: 8%
Population Fragmented Nuclei (%) [3]: 5%
Population Healthy Nuclei (%) [3]: 76%
Population Hoechst High Intensity Objects (%) [3]: 10%
Population Membrane Permeable-Phenotype (%) [3]: 10%
Population Mitochondria Different-Phenotype (%) [3]: 21%
Population Mitotic Cells (%) [3]: 91%
Population Normal (%) [3]: 89%
Population Pyknosed Nuclei (%) [3]: 17%
Population Tubulin-Different-Phenotype (%) [3]: 27%
Total Cell Count [3]: 160
Population Apoptotic (%) [4]: 14%
Population Fragmented Nuclei (%) [4]: 14%
Population Healthy Nuclei (%) [4]: 78%
Population Hoechst High Intensity Objects (%) [4]: 17%
Population Membrane Permeable-Phenotype (%) [4]: 7%
Population Mitochondria Different-Phenotype (%) [4]: 26%
Population Mitotic Cells (%) [4]: 85%
Population Normal (%) [4]: 82%
Population Pyknosed Nuclei (%) [4]: 7%
Population Tubulin-Different-Phenotype (%) [4]: 39%
Total Cell Count [4]: 101
Population Apoptotic (%) [5]: 29%
Population Fragmented Nuclei (%) [5]: 10%
Population Healthy Nuclei (%) [5]: 81%
Population Hoechst High Intensity Objects (%) [5]: 3%
Population Membrane Permeable-Phenotype (%) [5]: 6%
Population Mitochondria Different-Phenotype (%) [5]: 5%
Population Mitotic Cells (%) [5]: 70%
Population Normal (%) [5]: 96%
Population Pyknosed Nuclei (%) [5]: 8%
Total Cell Count [5]: 270
Population Apoptotic (%) [6]: 42%
Population Fragmented Nuclei (%) [6]: 13%
Population Healthy Nuclei (%) [6]: 82%
Population Hoechst High Intensity Objects (%) [6]: 5%
Population Membrane Permeable-Phenotype (%) [6]: 10%
Population Mitochondria Different-Phenotype (%) [6]: 7%
Population Mitotic Cells (%) [6]: 57%
Population Normal (%) [6]: 94%
Population Pyknosed Nuclei (%) [6]: 3%
Population Tubulin-Different-Phenotype (%) [6]: 29%
Total Cell Count [6]: 144
Population Apoptotic (%) [7]: 13%
Population Fragmented Nuclei (%) [7]: 6%
Population Healthy Nuclei (%) [7]: 81%
Population Hoechst High Intensity Objects (%) [7]: 7%
Population Membrane Permeable-Phenotype (%) [7]: 12%
Population Mitochondria Different-Phenotype (%) [7]: 20%
Population Mitotic Cells (%) [7]: 86%
Population Normal (%) [7]: 92%
Population Pyknosed Nuclei (%) [7]: 11%
Population Tubulin-Different-Phenotype (%) [7]: 31%
Total Cell Count [7]: 190
Population Apoptotic (%) [8]: 0%
Population Fragmented Nuclei (%) [8]: 14%
Population Healthy Nuclei (%) [8]: 84%
Population Hoechst High Intensity Objects (%) [8]: 11%
Population Membrane Permeable-Phenotype (%) [8]: 11%
Population Mitochondria Different-Phenotype (%) [8]: 31%
Population Mitotic Cells (%) [8]: 100%
Population Normal (%) [8]: 88%
Population Pyknosed Nuclei (%) [8]: 1%
Population Tubulin-Different-Phenotype (%) [8]: 34%
Total Cell Count [8]: 120

CCn1cc(-c2ccnc3[nH]c(-c4cccc(CN(C)C)c4)cc23)c(-c2ccc(NC(=O)N(C)C)cc2)n1 [GSK-1070916]
Population Apoptotic (%) [1]: 25%
Population Fragmented Nuclei (%) [1]: 4%
Population Healthy Nuclei (%) [1]: 91%
Population Hoechst High Intensity Objects (%) [1]: 2%
Population Membrane Permeable-Phenotype (%) [1]: 28%
Population Mitochondria Different-Phenotype (%) [1]: 17%
Population Mitotic Cells (%) [1]: 75%
Population Normal (%) [1]: 97%
Population Pyknosed Nuclei (%) [1]: 3%
Population Tubulin-Different-Phenotype (%) [1]: 24%
Total Cell Count [1]: 141
Population Apoptotic (%) [2]: 100%
Population Fragmented Nuclei (%) [2]: 12%
Population Healthy Nuclei (%) [2]: 86%
Population Hoechst High Intensity Objects (%) [2]: 14%
Population Membrane Permeable-Phenotype (%) [2]: 30%
Population Mitochondria Different-Phenotype (%) [2]: 35%
Population Mitotic Cells (%) [2]: 0%
Population Normal (%) [2]: 85%
Population Pyknosed Nuclei (%) [2]: 1%
Population Tubulin-Different-Phenotype (%) [2]: 26%
Total Cell Count [2]: 97
Population Apoptotic (%) [3]: 50%
Population Fragmented Nuclei (%) [3]: 12%
Population Healthy Nuclei (%) [3]: 62%
Population Hoechst High Intensity Objects (%) [3]: 9%
Population Membrane Permeable-Phenotype (%) [3]: 32%
Population Mitochondria Different-Phenotype (%) [3]: 44%
Population Mitotic Cells (%) [3]: 49%
Population Normal (%) [3]: 90%
Population Pyknosed Nuclei (%) [3]: 24%
Population Tubulin-Different-Phenotype (%) [3]: 99%
Total Cell Count [3]: 207
Population Apoptotic (%) [4]: 48%
Population Fragmented Nuclei (%) [4]: 24%
Population Healthy Nuclei (%) [4]: 48%
Population Hoechst High Intensity Objects (%) [4]: 16%
Population Membrane Permeable-Phenotype (%) [4]: 37%
Population Mitochondria Different-Phenotype (%) [4]: 67%
Population Mitotic Cells (%) [4]: 51%
Population Normal (%) [4]: 83%
Population Pyknosed Nuclei (%) [4]: 27%
Population Tubulin-Different-Phenotype (%) [4]: 100%
Total Cell Count [4]: 76
Population Apoptotic (%) [5]: 38%
Population Fragmented Nuclei (%) [5]: 6%
Population Healthy Nuclei (%) [5]: 81%
Population Hoechst High Intensity Objects (%) [5]: 2%
Population Membrane Permeable-Phenotype (%) [5]: 15%
Population Mitochondria Different-Phenotype (%) [5]: 27%
Population Mitotic Cells (%) [5]: 61%
Population Normal (%) [5]: 97%
Population Pyknosed Nuclei (%) [5]: 12%
Population Tubulin-Different-Phenotype (%) [5]: 15%
Total Cell Count [5]: 141
Population Apoptotic (%) [6]: 40%
Population Fragmented Nuclei (%) [6]: 8%
Population Healthy Nuclei (%) [6]: 83%
Population Hoechst High Intensity Objects (%) [6]: 18%
Population Membrane Permeable-Phenotype (%) [6]: 22%
Population Mitochondria Different-Phenotype (%) [6]: 63%
Population Mitotic Cells (%) [6]: 60%
Population Normal (%) [6]: 81%
Population Pyknosed Nuclei (%) [6]: 8%
Population Tubulin-Different-Phenotype (%) [6]: 18%
Total Cell Count [6]: 92
Population Apoptotic (%) [7]: 65%
Population Fragmented Nuclei (%) [7]: 13%
Population Healthy Nuclei (%) [7]: 45%
Population Hoechst High Intensity Objects (%) [7]: 16%
Population Membrane Permeable-Phenotype (%) [7]: 50%
Population Mitochondria Different-Phenotype (%) [7]: 85%
Population Mitotic Cells (%) [7]: 34%
Population Normal (%) [7]: 83%
Population Pyknosed Nuclei (%) [7]: 40%
Population Tubulin-Different-Phenotype (%) [7]: 98%
Total Cell Count [7]: 216
Population Apoptotic (%) [8]: 64%
Population Fragmented Nuclei (%) [8]: 17%
Population Healthy Nuclei (%) [8]: 36%
Population Hoechst High Intensity Objects (%) [8]: 18%
Population Membrane Permeable-Phenotype (%) [8]: 63%
Population Mitochondria Different-Phenotype (%) [8]: 87%
Population Mitotic Cells (%) [8]: 35%
Population Normal (%) [8]: 81%
Population Pyknosed Nuclei (%) [8]: 45%
Population Tubulin-Different-Phenotype (%) [8]: 100%
Total Cell Count [8]: 72
